# Source: ChEMBL document CHEMBL1139385, “Structural analysis of ARC-type inhibitor (ARC-1034) binding to protein kinase A catalytic subunit and rational design of bisubstrate analogue inhibitors of basophilic protein kinases” (J Med Chem, 2009)
# Where a SMILES comes first, the peptide text is derived from it. [ ]: non-standard residue; d: D form. The star is where a group is joined. Adenosine(5'-uronoyl) = Nc1ncnc2c1ncn2[C@@H]1O[C@H](C(=O)*)[C@@H](O)[C@H]1O; Ahx = NCCCCCC(=O)O
# Assays:
# [1] = target: CDK2/Cyclin A1 (Homo sapiens) (UniProt P24941+P78396); assay: Inhibition of Cdk2/cyclin A at 100 nM relative to control; assay type: protein-complex assay
# In short: (§1)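 Activity is expressed as percent inhibition versus control incubations lacking inhibitor. Values are means of duplicate determinations.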
# [2] = target: 5'-AMP-activated protein kinase catalytic subunit alpha-1 (Homo sapiens) (UniProt Q13131); assay: Inhibition of AMPKalpha1 at 100 nM relative to control; in short: as §1
# [3] = target: Calcium/calmodulin-dependent protein kinase type 1D (Homo sapiens) (UniProt Q8IU85); assay: Inhibition of CaMK1delta at 100 nM relative to control; in short: as §1
# [4] = target: Protein kinase C eta type (Homo sapiens) (UniProt P24723); assay: Inhibition of PKCeta at 100 nM relative to control; in short: as §1
# Sequence of Protein kinase C eta type (Homo sapiens) (P24723 whole entry): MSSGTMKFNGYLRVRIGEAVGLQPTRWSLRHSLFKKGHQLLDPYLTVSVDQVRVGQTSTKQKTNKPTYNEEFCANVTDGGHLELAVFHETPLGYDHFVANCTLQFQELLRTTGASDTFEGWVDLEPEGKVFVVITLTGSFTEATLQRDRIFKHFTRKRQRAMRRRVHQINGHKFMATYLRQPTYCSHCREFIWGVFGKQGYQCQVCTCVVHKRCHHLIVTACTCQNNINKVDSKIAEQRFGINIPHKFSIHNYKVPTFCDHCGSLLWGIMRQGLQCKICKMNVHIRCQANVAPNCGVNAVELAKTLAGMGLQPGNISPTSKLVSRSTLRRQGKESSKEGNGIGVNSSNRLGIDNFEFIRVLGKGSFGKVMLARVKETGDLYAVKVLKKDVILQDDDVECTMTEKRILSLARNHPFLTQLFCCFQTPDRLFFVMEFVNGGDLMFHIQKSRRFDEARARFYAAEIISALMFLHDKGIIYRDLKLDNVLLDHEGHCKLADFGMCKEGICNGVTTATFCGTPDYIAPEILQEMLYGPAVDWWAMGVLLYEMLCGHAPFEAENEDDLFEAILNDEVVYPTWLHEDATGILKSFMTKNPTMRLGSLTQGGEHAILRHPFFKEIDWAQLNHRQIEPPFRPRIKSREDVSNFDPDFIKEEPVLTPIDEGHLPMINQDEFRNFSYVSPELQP
# [5] = target: Ribosomal protein S6 kinase alpha-5 (Homo sapiens) (UniProt O75582); assay: Inhibition of MSK1 at 100 nM relative to control; in short: as §1
# Sequence of Ribosomal protein S6 kinase alpha-5 (Homo sapiens) (O75582 whole entry, looked up): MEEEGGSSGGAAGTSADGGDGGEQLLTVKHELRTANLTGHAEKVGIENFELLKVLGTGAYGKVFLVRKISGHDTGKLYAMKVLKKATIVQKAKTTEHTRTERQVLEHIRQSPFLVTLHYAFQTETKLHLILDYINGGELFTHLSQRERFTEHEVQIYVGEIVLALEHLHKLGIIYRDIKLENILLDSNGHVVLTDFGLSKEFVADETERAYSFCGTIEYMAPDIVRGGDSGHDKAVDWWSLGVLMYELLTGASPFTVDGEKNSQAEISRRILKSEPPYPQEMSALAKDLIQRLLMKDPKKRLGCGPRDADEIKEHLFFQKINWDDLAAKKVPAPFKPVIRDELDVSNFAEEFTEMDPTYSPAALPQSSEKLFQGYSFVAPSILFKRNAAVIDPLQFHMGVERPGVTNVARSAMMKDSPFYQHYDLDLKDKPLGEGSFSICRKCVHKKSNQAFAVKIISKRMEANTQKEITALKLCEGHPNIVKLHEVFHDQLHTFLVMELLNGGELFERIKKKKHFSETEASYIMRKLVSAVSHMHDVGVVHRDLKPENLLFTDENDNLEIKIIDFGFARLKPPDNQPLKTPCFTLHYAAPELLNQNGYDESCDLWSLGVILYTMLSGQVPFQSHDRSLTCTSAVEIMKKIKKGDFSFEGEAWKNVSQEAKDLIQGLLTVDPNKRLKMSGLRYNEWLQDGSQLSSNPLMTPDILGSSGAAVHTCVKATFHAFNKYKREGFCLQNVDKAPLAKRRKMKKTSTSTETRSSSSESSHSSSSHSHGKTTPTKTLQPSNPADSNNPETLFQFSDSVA
# [6] = target: Ribosomal protein S6 kinase beta-1 (Homo sapiens) (UniProt P23443); assay: Inhibition of p70S6K at 100 nM relative to control; in short: as §1
# [7] = target: Protein kinase C theta type (Homo sapiens) (UniProt Q04759); assay: Inhibition of PKCtheta at 100 nM relative to control; in short: as §1
# Sequence of Protein kinase C theta type (Homo sapiens) (Q04759 whole entry, looked up): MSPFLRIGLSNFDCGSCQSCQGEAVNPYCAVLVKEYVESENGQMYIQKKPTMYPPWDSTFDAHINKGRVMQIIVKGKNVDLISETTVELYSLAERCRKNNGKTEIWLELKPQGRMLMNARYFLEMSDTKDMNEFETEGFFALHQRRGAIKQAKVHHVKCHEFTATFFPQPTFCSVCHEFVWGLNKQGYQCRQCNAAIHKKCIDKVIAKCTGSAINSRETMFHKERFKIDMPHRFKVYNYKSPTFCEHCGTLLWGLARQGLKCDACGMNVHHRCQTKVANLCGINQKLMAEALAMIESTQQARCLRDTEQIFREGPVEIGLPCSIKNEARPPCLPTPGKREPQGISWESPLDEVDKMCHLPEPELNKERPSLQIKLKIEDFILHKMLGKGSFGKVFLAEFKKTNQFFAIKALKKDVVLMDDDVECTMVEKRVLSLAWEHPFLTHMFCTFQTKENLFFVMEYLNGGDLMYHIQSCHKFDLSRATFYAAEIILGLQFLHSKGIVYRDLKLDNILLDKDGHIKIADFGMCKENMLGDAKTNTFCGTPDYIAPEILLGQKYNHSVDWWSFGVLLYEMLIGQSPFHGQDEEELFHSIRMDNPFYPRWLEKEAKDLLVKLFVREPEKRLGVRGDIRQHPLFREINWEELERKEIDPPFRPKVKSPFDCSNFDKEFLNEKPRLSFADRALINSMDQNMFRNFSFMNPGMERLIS
# [8] = target: Calcium/calmodulin-dependent protein kinase type II subunit alpha (Homo sapiens) (UniProt Q9UQM7); assay: Inhibition of CaMK2alpha at 100 nM relative to control; in short: as §1
# [9] = target: Protein kinase C epsilon type (Homo sapiens) (UniProt Q02156); assay: Inhibition of PKCepsilon at 100 nM relative to control; in short: as §1
# Sequence of Protein kinase C epsilon type (Homo sapiens) (Q02156 whole entry): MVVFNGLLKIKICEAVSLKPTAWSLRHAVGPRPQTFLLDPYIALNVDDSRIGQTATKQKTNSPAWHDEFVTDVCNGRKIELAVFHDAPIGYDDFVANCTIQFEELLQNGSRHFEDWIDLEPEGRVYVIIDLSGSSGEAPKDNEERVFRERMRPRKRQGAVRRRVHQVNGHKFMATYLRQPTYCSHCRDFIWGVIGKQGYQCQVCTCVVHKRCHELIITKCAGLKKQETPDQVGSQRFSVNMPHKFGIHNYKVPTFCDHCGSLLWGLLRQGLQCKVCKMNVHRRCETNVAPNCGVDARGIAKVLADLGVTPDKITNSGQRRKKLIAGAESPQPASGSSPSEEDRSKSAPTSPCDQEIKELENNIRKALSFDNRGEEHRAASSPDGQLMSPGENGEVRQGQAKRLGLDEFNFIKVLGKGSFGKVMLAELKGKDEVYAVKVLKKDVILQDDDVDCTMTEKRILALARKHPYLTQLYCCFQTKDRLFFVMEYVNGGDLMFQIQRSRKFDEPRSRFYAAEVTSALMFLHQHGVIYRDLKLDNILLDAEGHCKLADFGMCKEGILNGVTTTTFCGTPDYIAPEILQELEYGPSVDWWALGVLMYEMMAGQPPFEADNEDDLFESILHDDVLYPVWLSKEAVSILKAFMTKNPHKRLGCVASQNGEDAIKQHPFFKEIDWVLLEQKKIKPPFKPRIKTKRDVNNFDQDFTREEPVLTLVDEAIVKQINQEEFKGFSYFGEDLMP
# [10] = target: Protein kinase C beta type (Homo sapiens) (UniProt P05771); assay: Inhibition of PKCbeta2 at 100 nM relative to control; in short: as §1
# Sequence of Protein kinase C beta type (Homo sapiens) (P05771 2-671 limits assumed): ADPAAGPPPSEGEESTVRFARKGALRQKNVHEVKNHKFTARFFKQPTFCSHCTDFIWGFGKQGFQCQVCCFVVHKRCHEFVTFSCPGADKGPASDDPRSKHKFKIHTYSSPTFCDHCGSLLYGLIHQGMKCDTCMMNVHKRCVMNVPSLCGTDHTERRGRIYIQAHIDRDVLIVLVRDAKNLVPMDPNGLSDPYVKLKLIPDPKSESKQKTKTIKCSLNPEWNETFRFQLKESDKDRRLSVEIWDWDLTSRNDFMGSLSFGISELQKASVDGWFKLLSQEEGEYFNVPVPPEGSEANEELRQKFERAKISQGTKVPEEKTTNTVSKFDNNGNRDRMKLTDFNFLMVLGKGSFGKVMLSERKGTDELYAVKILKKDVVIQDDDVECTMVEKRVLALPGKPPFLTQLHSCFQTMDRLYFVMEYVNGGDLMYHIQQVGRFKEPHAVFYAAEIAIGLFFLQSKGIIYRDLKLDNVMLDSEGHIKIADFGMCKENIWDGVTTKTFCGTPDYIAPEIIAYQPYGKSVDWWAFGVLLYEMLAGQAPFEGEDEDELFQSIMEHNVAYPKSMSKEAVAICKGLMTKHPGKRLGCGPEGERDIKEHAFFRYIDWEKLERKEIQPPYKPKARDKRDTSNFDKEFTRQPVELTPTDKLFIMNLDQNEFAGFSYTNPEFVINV
# [11] = target: Ribosomal protein S6 kinase alpha-1 (Homo sapiens) (UniProt Q15418); assay: Inhibition of RSK1 at 100 nM relative to control; in short: as §1
# Sequence of Ribosomal protein S6 kinase alpha-1 (Homo sapiens) (Q15418 whole entry): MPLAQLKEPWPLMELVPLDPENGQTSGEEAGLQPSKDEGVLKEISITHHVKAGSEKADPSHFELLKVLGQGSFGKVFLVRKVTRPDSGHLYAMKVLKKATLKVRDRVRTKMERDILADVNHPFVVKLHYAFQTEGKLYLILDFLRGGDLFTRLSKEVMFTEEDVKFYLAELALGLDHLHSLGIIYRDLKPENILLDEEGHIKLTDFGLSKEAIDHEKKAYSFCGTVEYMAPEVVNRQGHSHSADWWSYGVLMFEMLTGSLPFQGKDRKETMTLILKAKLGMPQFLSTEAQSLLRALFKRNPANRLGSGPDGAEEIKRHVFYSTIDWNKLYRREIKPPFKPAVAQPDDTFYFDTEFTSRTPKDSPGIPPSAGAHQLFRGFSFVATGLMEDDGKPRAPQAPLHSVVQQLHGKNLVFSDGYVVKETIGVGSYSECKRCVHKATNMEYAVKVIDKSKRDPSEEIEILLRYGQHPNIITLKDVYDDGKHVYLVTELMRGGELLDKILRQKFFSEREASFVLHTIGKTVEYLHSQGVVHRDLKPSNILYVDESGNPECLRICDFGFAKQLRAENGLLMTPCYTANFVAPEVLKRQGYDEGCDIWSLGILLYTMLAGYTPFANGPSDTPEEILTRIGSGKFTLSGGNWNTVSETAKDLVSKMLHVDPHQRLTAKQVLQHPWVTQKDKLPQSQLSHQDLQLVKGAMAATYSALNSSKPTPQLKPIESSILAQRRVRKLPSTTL
# [12] = target: Serine/threonine-protein kinase PAK 4 (Homo sapiens) (UniProt O96013); assay: Inhibition of PAK4 at 100 nM relative to control; in short: as §1
# Sequence of Serine/threonine-protein kinase PAK 4 (Homo sapiens) (O96013 whole entry, looked up): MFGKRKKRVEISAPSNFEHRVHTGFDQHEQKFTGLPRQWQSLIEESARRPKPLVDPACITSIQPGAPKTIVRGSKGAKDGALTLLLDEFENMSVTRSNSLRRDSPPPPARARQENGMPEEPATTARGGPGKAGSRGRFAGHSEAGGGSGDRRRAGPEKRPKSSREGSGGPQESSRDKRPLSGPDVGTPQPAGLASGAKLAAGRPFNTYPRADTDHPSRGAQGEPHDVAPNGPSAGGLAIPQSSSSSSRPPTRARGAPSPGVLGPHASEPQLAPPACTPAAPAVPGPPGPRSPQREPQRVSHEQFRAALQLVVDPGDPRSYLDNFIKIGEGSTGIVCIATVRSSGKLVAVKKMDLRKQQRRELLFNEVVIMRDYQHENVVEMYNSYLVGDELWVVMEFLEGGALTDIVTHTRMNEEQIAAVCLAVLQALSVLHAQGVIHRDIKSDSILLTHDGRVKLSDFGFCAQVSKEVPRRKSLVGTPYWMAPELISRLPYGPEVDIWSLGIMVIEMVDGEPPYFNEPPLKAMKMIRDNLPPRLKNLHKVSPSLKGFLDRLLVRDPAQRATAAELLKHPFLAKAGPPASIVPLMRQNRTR
smiles,measurement,setting,value
N=C(N)NCCC[C@@H](NC(=O)[C@@H](CCCNC(=N)N)NC(=O)[C@@H](CCCNC(=N)N)NC(=O)[C@@H](CCCNC(=N)N)NC(=O)[C@@H](CCCNC(=N)N)NC(=O)[C@@H](CCCNC(=N)N)NC(=O)CCCCCNC(=O)[C@@H](CCCCN)NC(=O)CCCCCNC(=O)[C@H]1O[C@@H](n2cnc3c(N)ncnc32)[C@H](O)[C@@H]1O)C(N)=O ({Adenosine(5'-uronoyl)-Ahx}-[dK][Ahx][dR][dR][dR][dR][dR][dR]-NH2),inhibition,[1],0%
same,inhibition,[2],51%
same,inhibition,[3],35%
same,inhibition,[4],106%
same,inhibition,[5],105%
same,inhibition,[6],96%
same,inhibition,[7],97%
same,inhibition,[8],5%
same,inhibition,[9],106%
same,inhibition,[10],94%
same,inhibition,[11],98%
same,inhibition,[12],81%
